# High-throughput results: PubChem, several laboratories
# PP5 primary: inhibitors of human protein phosphatase 5 (PP5); P53041; purified PP5c, OMFP substrate fluorescence; inhibition, % at 6.7 µM; 0.18% of 320,000 active; AID 1987;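 active means inhibition above the campaign's mean inhibition across all tested compounds plus 3 SD, cut at about 9.5% in these data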;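 further: 0% = DMSO only and 100% = 100 µM cantharidin control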
# T cell HTS: T cell immune modulation candidate | 2C CD8+ T cell-vesicle binding, flow cytometry; stronger effect = lower value | AID 2052 | 0.068% of 330,000 active | response (vesicle binding), % at 7 µM;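 active means response, share of CD8 T cells binding vesicles, and their 90th percentile fluorescence all below set limits, cut at about 80% in these data, passing the limit was not always enough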;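 further: values below 100% mean blocked vesicle binding to the CD8+ T cells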
#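 Material: murine 2C transgenic CD8+ T lymphocytes / Also added: QL9-peptide-loaded Drosophila micro-vesicles bearing Ld, ICAM-1 and B7-1 / Schedule: binding step 1.5 h, 37 °C, antibody labelling 20 min, ice / Signal: flow cytometry, PE anti-B7-1 (FL2) versus Alexa647 anti-CD8 (FL8), PFA-fixed / Evaluation: percent CD8+ FL2 mean versus row control / Benchmarks: naked versus QL9-loaded vesicles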
# HTR2A ag: mouse HTR2A agonism via beta-arrestin recruitment; P35363; CHO-K1 mHTR2A beta-arrestin complementation, luminescence; percent of 30 µM serotonin response; activation, % at 7.6 µM; 0.66% of 360,000 active; AID 624169;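 active means activation above a run cutoff, the mean activation of all tested compounds plus 3 SD, cut at about 14% in these data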;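 further: 0% = plate median of compound wells and 100% = 30 µM serotonin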
# JMJD2C inh: blocks human GASC-1 demethylase activity. AID 2099. GST-JMJD2C(1-420) H3K9me3 demethylation, DELFIA europium. Q9H3R0. inhibition, % at 2.35 µM. 0.069% of 330,000 active;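 active means more than half of a compound's replicate wells show inhibition beyond 50%, single wells judged on their own value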;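 further: signal counts dimethyl H3K9 product captured on neutravidin plate; 0% = median of DMSO wells and 100% = 0.3 times that DMSO median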
# PP1 counter: PP1-alpha (human) inhibition in PP5 counter-screen; P62136; purified PP1alpha, OMFP fluorescence; inhibition, % at 6.7 µM; 0.9% of 320,000 active; AID 2235;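 active means inhibition above the mean inhibition of all tested compounds plus 3 SD, computed separately for each screening campaign, cut at about 15% in these data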
# OPRM1 ag: counter-screen for mouse HTR2A agonists: human mu opioid receptor agonists. activation, % at 9.3 µM. shares compounds with HTR2A ag. AID 624380. U2OS OPRM1 beta-arrestin PathHunter, luminescence; DMSO 0%, DAMGO 9.3 µM 100%. 5.3% of 2,300 active;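 active means mean activation above the mean of DMSO-only wells plus 3 SD, cut at about 0.5% in these data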
# Target sequence (P35372 whole entry, looked up): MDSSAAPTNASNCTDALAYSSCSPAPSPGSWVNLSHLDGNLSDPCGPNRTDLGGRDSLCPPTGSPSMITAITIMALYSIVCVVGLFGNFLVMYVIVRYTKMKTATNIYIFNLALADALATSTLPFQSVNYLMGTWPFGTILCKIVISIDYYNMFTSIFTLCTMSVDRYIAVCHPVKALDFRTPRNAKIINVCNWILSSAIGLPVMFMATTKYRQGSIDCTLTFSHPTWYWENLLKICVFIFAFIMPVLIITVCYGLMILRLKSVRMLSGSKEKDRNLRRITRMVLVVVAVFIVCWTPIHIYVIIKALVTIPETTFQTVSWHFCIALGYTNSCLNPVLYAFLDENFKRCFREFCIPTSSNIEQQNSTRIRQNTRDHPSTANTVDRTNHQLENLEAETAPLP
# HTR2A ag conf: mouse HTR2A agonism confirmed | shares compounds with HTR2A ag | CHO-K1 PathHunter beta-arrestin recruitment, luminescence; DMSO 0%, 30 µM serotonin 100% | activation, % at 7.6 µM | 19% of 2,300 active;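 active means mean activation across triplicates above the hit threshold derived in the original primary screen, cut at about 15% in these data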
# * = called active by the depositor; . = not tested or not shown. Most compounds without a hit are left out; they make up all but 1.7% or so of the library.
SMILES,PP5 primary,T cell HTS,HTR2A ag,JMJD2C inh,PP1 counter,OPRM1 ag,HTR2A ag conf
O=C1NC(=O)[C@]2(Cc3ccccc3N3CCN(c4ccccc4)CC32)C(=O)N1c1ccccc1 (stereo not given in full),1.1,49.9,7.2,13.2,7.2,.,.
C[C@@H]1O[C@@H](O[C@@H]2C=C3CC[C@@H]4C(CC[C@]5(C)[C@@H](c6ccc(=O)oc6)CC[C@]45O)[C@@]3(C)CC2)[C@H](O)[C@H](O)[C@H]1O (stereo not given in full),1.3,45.6,18.3*,-1.1,-2.7,6.3*,8.6
CC(C)[C@@]1(NC(=O)[C@@H]2C[C@@H]3c4cccc5[nH]cc(c45)C[C@H]3N(C)C2)O[C@@]2(O)[C@@H]3CCCN3C(=O)[C@H](Cc3ccccc3)N2C1=O,1.5,744.4,29.8*,-21.0,0.6,-0.3,83.0*
CN1C(=O)NC(=O)[C@]2(Cc3ccccc3N3CCN(c4ccccc4)CC32)C1=O (stereo not given in full),7.8,635.8,16.6*,11.2,-2.6,-0.2,8.2
Clc1ccc2[nH]c3c(c2c1)CCNC3,2.1,192.2,16.0*,4.4,-2.0,-0.5,9.1
CC(=O)OC(C)(C)/C=C/C(=O)C(C)(O)C1[C@H](O)C[C@@]2(C)C3CC=C4C(CC[C@@H](O)C4(C)C)[C@]3(CO)C(=O)C[C@]12C (stereo not given in full),0.9,112.2,25.2*,-0.9,-1.7,-0.1,3.7
COc1ccc(-[n+]2c(-c3ccccc3)cc(-c3ccccc3)cc2-c2ccccc2)cc1,0.6,.,.,18.9,0.5,.,.
O=C(Cc1ccc(Br)cc1)N1CCN(Cc2ccccc2)CC1,-1.4,216.6,21.4*,-8.3,-0.6,-0.8,3.7
O=[N+]([O-])c1ccc(N2CCNCC2)cc1Sc1ccccn1,2.3,188.4,25.3*,6.3,-5.0,-0.7,10.1
Fc1ccc(CCNCc2cccc(Cl)c2)cc1,1.0,290.7,24.2*,7.8,3.6,-0.1,7.3
COc1c2c(cc3c1OCO3)CCN(C)C2,1.3,356.9,17.7*,7.3,1.0,-0.6,52.8*
CCCn1c(C)c(C(=O)c2cccc3ccccc23)c2ccccc21,2.6,521.1,-0.5,9.8,-0.1,.,.
C[C@@H]1O[C@@H](O[C@@H]2C=C3CCC4C(CC[C@]5(C)[C@@H](c6ccc(=O)oc6)CC[C@]45O)[C@@]3(C)CC2)[C@H](O)[C@H](O)[C@H]1O (stereo not given in full),3.3,155.6,16.2*,.,-4.2,7.7*,27.9*
Cc1ccc(CC(=O)N2CCN(Cc3ccccc3)CC2)cc1,1.8,129.1,3.9,-7.2,-2.9,.,.
O=C(c1c[nH]cc1-c1ccccc1)c1cccc2ccccc12,5.8,301.2,20.4*,9.7,-5.4,-0.3,6.3
CN1CCN(c2ccc([N+](=O)[O-])c(N)c2)CC1,-1.4,188.4,-4.1,-2.7,-2.8,.,.
Cc1[nH]c2ccc(OC(F)(F)F)cc2c1CCNCc1cccc([N+](=O)[O-])c1,5.6,540.9,-4.8,38.7,8.0,.,.
c1ccc(C2(N3CCCCC3)CCCCC2)cc1,.,236.9,1.4,.,.,.,.
O=C(CNC(=O)OCc1ccccc1)Nc1ccc(Br)cc1C(=O)c1ccccc1,6.9,273.8,-1.3,14.4,6.6,.,.
O=C(Cc1ccccc1)N1CCN(Cc2cccc(Br)c2)CC1,4.0,130.1,6.9,2.8,-1.6,.,.
CCC(C)N1CCN(C(=O)Cc2ccccc2)CC1 (stereo not given),0.8,140.5,20.1*,-0.7,-3.1,-0.4,3.5
c1ccc2oc(N3CCNCC3)nc2c1,2.9,304.5,29.4*,-99.8,0.7,-0.5,10.9
Clc1ccccc1CN1CCN(c2ccccc2)CC1,-0.8,601.0,26.6*,13.9,-0.2,-0.3,53.3*
Nc1cc(N2CCNCC2)ccc1[N+](=O)[O-],1.3,170.0,42.2*,0.1,-2.6,-0.2,27.7*
Fc1ccccc1CNCCc1ccc2c(c1)OCO2,-0.1,212.7,20.7*,1.7,-3.2,-0.5,13.2
SMILES,PP5 primary,T cell HTS,HTR2A ag,JMJD2C inh,PP1 counter,OPRM1 ag,HTR2A ag conf
Fc1ccc(CCNCc2ccc(Br)cc2)cc1,0.3,210.2,-4.4,-7.9,-2.1,.,.
Clc1cccc(CNCCc2ccc3c(c2)OCO3)c1,0.8,185.8,32.3*,11.6,3.5,-0.4,8.2
N#CC(c1ccccc1)N1CCOCC1 (stereo not given),-1.1,411.9,1.5,3.6,0.4,.,.
CC(C)(C)C(=O)O[C@H]1CC[C@@]2(C)C(=CC(=O)C3C2CC[C@]2(C)C(=O)[C@H](O)CC32)C1 (stereo not given in full),.,136.8,-4.2,3.3,.,.,.
CN1CCN(c2nc3ccccc3o2)CC1,-0.4,111.2,-0.1,4.4,0.4,.,.
Clc1ccc(N2CCN(Cc3ccccc3Cl)CC2)cc1,0.4,677.3,9.6,-6.9,-1.0,.,.
Cc1cc(N2C(=O)C3CCCN3C2c2sccc2C)no1 (stereo not given),-0.3,597.8,-0.5,3.0,0.1,.,.
C[C@]12CCC3C(C1CCC2=O)[C@H](O)C[C@H]1C[C@@H](O)CC[C@]31C (stereo not given in full),.,396.1,7.4,0.5,.,.,.
CC(N)Cc1c[nH]c2ccc(Cl)cc12 (stereo not given),1.3,824.3,79.6*,14.7,0.0,-0.3,55.1*
Oc1ccc(-[n+]2c(-c3ccccc3)cc(-c3ccccc3)cc2-c2ccccc2)cc1,0.6,184.9,20.6*,-1.5,5.2,0.5*,15.7*
S=C=Nc1cccc(C2(N3CCCCC3)CCCCC2)c1,1.2,476.0,23.7*,.,-2.2,.,-0.5
CN1CCN(c2ncc(C=O)s2)CC1,0.0,136.1,-1.1,-1.6,-1.5,.,.
COc1ccc(C(CC(=O)N2CCC3(CC2)OCCO3)NS(=O)(=O)c2ccc(F)cc2)cc1 (stereo not given),3.5,358.2,2.0,-2.7,-4.0,.,.
CCOc1cccc(CNCCc2c(C)[nH]c3ccc(OC(F)(F)F)cc23)c1O,4.4,337.5,26.8*,-9.6,3.3,1.2*,22.4*
Oc1ccc(C2=CCNCC2)cc1O,3.0,481.0,35.7*,12.2,-3.0,-0.4,117.2*
O=P(c1ccccc1)(c1nc2ccccc2s1)N1CCOCC1 (stereo not given),1.3,213.9,6.6,-4.8,-3.3,.,.
O=C1Nc2ccc(Br)cc2C(c2ccccc2Cl)=NC1O (stereo not given),4.6,288.1,-0.1,-4.2,-3.2,.,.
CNc1cc(N2CCNCC2)ccc1[N+](=O)[O-],-0.7,171.1,14.0,-10.6,-0.9,.,.
O=[N+]([O-])c1ccc(NCCO)c2ncccc12,2.1,0.0,-5.2,-0.8,-0.8,.,.
